Assay results taken from ChEMBL document CHEMBL1154651, “Lead optimization of COX-2 inhibitor nimesulide analogs to overcome aromatase inhibitor resistance in breast cancer cells” (Bioorg Med Chem Lett, 2009).

Assay: Cytotoxicity against human LTEDaro cells after 72 hrs by MTT assay
Assay type: functional, cell-based
Outline: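 LTEDaro cells (long-term estrogen-deprived MCF-7aro) seeded in custom medium for 24 h, then exposed to a range of concentrations in DMSO (final ≤0.1%) for 72 h, with vehicle-matched DMSO controls. Medium then replaced with 0.5 mg/ml MTT for 2 h at 37°C in CO2 incubator; formazan dissolved in DMSO and read at 570 nm; triplicates.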

Structure (SMILES) | IC50 [µM]
Cc1ccccc1COc1cc(NC(=O)c2ccccc2)ccc1N(C)S(C)(=O)=O | 176
CN(c1ccc(NC(=O)c2ccccc2)cc1OCc1cc(Cl)ccc1Cl)S(C)(=O)=O | 2.15
Cc1ccccc1COc1cc(NC(=O)Cc2cccnc2)ccc1N(C)S(C)(=O)=O | 71.5
Cc1cccc(C)c1COc1cc(NC(=O)Cc2cccnc2)ccc1N(C)S(C)(=O)=O | 22.5
CC(C)c1ccc(COc2cc(NC(=O)Cc3ccncc3)ccc2N(C)S(C)(=O)=O)cc1 | 11.5
Cc1ccc(C)c(COc2cc(NC(=O)Cc3ccncc3)ccc2N(C)S(C)(=O)=O)c1 | 2.37
Cc1cccc(COc2cc(NC(=O)c3ccccc3)ccc2N(C)S(C)(=O)=O)c1 | 16.1
Cc1cc(C)c(COc2cc(NC(=O)C3CCCCC3)ccc2N(C)S(C)(=O)=O)c(C)c1 | 18.5
CCCCCCOc1cc(NC(=O)C2CCCCC2)ccc1N(C)S(C)(=O)=O | 6.98
Cc1ccccc1COc1cc(NC(=O)Cc2ccncc2)ccc1N(C)S(C)(=O)=O | 11.8
Cc1ccccc1COc1cc(NC(=O)Cc2ccccn2)ccc1N(C)S(C)(=O)=O | 93.9
Cc1cccc(C)c1COc1cc(NC(=O)C2CCCCC2)ccc1N(C)S(C)(=O)=O | 39.4
CN(c1ccc(NC(=O)Cc2cccnc2)cc1OCc1cc(Cl)ccc1Cl)S(C)(=O)=O | 14.1
Cc1cccc(C)c1COc1cc(NC(=O)Cc2ccncc2)ccc1N(C)S(C)(=O)=O | 19.9
Cc1cccc(COc2cc(NC(=O)Cc3cccnc3)ccc2N(C)S(C)(=O)=O)c1 | 93.6
Cc1cc(C)c(COc2cc(NC(=O)c3ccccc3)ccc2N(C)S(C)(=O)=O)c(C)c1 | 10.3
CC(C)c1ccc(COc2cc(NC(=O)Cc3ccccn3)ccc2N(C)S(C)(=O)=O)cc1 | 11.4
Cc1cc(C)c(COc2cc(NC(=O)Cc3ccccn3)ccc2N(C)S(C)(=O)=O)c(C)c1 | 51.3
CCCCCCOc1cc(NC(=O)Cc2cccnc2)ccc1N(C)S(C)(=O)=O | 12.1
Cc1cccc(COc2cc(NC(=O)Cc3ccccn3)ccc2N(C)S(C)(=O)=O)c1 | 14.9

Structure (SMILES) | IC50 [µM]
CCCCCCOc1cc(NC(=O)Cc2ccccn2)ccc1N(C)S(C)(=O)=O | 7.68
Cc1ccc(C)c(COc2cc(NC(=O)Cc3cccnc3)ccc2N(C)S(C)(=O)=O)c1 | 1.69
CS(=O)(=O)Nc1ccc([N+](=O)[O-])cc1Oc1ccccc1 [NIMESULIDE] | 173
Cc1cccc(C)c1COc1cc(NC(=O)Cc2ccccn2)ccc1N(C)S(C)(=O)=O | 41.4
CN(c1ccc(NC(=O)Cc2ccncc2)cc1OCc1cc(Cl)ccc1Cl)S(C)(=O)=O | 7.64
CN(c1ccc(NC(=O)C2CCCCC2)cc1OCc1cc(Cl)ccc1Cl)S(C)(=O)=O | 1
Cc1cc(C)c(COc2cc(NC(=O)Cc3ccncc3)ccc2N(C)S(C)(=O)=O)c(C)c1 | 13.2
CCCCCCOc1cc(NC(=O)c2ccccc2)ccc1N(C)S(C)(=O)=O | 12
Cc1ccc(C)c(COc2cc(NC(=O)Cc3ccccn3)ccc2N(C)S(C)(=O)=O)c1 | 174
Cc1cccc(C)c1COc1cc(NC(=O)c2ccccc2)ccc1N(C)S(C)(=O)=O | 16.2
CC(C)c1ccc(COc2cc(NC(=O)C3CCCCC3)ccc2N(C)S(C)(=O)=O)cc1 | 16.1
Cc1cccc(COc2cc(NC(=O)Cc3ccncc3)ccc2N(C)S(C)(=O)=O)c1 | 16.1
CN(c1ccc(NC(=O)Cc2ccccn2)cc1OCc1cc(Cl)ccc1Cl)S(C)(=O)=O | 23.6
Cc1cc(C)c(COc2cc(NC(=O)Cc3cccnc3)ccc2N(C)S(C)(=O)=O)c(C)c1 | 10.4
Cc1cccc(COc2cc(NC(=O)C3CCCCC3)ccc2N(C)S(C)(=O)=O)c1 | 44.2
CCCCCCOc1cc(NC(=O)Cc2ccncc2)ccc1N(C)S(C)(=O)=O | 9.56
Cc1ccccc1COc1cc(NC(=O)C2CCCCC2)ccc1N(C)S(C)(=O)=O | 28.5
Cc1ccc(C)c(COc2cc(NC(=O)c3ccccc3)ccc2N(C)S(C)(=O)=O)c1 | 4.68
CC(C)c1ccc(COc2cc(NC(=O)c3ccccc3)ccc2N(C)S(C)(=O)=O)cc1 | 7.93
CC(C)c1ccc(COc2cc(NC(=O)Cc3cccnc3)ccc2N(C)S(C)(=O)=O)cc1 | 8.26
